Calls of active or inactive are those of the source. No cut-off for these calls is given here.
What was measured:
Synovial fibroblasts [1] = assay: Anti-inflammatory activity in human Synovial fibroblasts derived from rheumatoid arthritis patient assessed as reduction in TNF-alpha induced IL-6 production at 200 uM measured after 72 hrs by ELISA; type: functional, cell-based
Procedure, shortened: (§1)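 Synovial fibroblasts came from collagenase-digested (1 mg/mL, 4 h, 37 °C) RA patient biopsies, grown in RPMI-1640 with 10% FCS and used at passages 3–8. Cultures were stimulated with TNFα (10 ng/mL) while exposed to compound, with medium and compound renewed at 24 h. Supernatants were collected at 72 h for IL-6 ELISA, relative to a 4% DMSO/PBS vehicle control.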

Mus musculus [2] = assay: Anti-inflammatory activity in complete Freund's adjuvant/MOG (35 to 55 residues)/pertussis toxin-induced experimental autoimmune encephalomyelitis C57BL/6 mouse model assessed as decrease in disease progression at 15 mg/kg,ip administration observed after 1 day; type: functional, organism-based
Procedure, shortened: (§2)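 Female C57BL/6 mice, 10–12 weeks old and about 20 g, with EAE induced by s.c. CFA/MOG plus i.p. pertussis toxin on days 0 and 2. Mice entered the study at clinical score 1.5–2, which was day 0, and were randomised. Each received 200 µL i.p. daily for 7 days of 4 mM compound (equimolar dosing) in 4% DMSO/PBS, made fresh. Vehicle controls were used, n = 4–5, with clinical scores recorded daily post treatment.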

Synovial fibroblasts [3] = assay: Anti-inflammatory activity in human Synovial fibroblasts derived from rheumatoid arthritis patient assessed as reduction in TNF-alpha induced IL-6 production measured after 72 hrs by ELISA; type: functional, cell-based; procedure, shortened: as §1
Mus musculus [4] = assay: Anti-inflammatory activity in complete Freund's adjuvant/MOG (35 to 55 residues)/pertussis toxin-induced experimental autoimmune encephalomyelitis C57BL/6 mouse model assessed as decrease in disease progression at 15 mg/kg,ip administration observed after 3 days; type: functional, organism-based; settings: time 3.0 day; procedure, shortened: as §2
Mus musculus [5] = assay: Anti-inflammatory activity in complete Freund's adjuvant/MOG (35 to 55 residues)/pertussis toxin-induced experimental autoimmune encephalomyelitis C57BL/6 mouse model assessed as decrease in disease progression at 15 mg/kg,ip administration observed after 7 days; type: functional, organism-based; settings: time 7.0 day; procedure, shortened: as §2
Mus musculus [6] = assay: Anti-inflammatory activity in complete Freund's adjuvant/MOG (35 to 55 residues)/pertussis toxin-induced experimental autoimmune encephalomyelitis C57BL/6 mouse model assessed as decrease in disease progression at 9 mg/kg,ip administration observed after 7 days; type: functional, organism-based; settings: time 7.0 day; procedure, shortened: as §2
Mus musculus [7] = assay: Anti-inflammatory activity in complete Freund's adjuvant/MOG (35 to 55 residues)/pertussis toxin-induced experimental autoimmune encephalomyelitis C57BL/6 mouse model assessed as decrease in disease progression at 9 mg/kg,ip administration observed after 3 days; type: functional, organism-based; settings: time 3.0 day; procedure, shortened: as §2
Mus musculus [8] = assay: Anti-inflammatory activity in complete Freund's adjuvant/MOG (35 to 55 residues)/pertussis toxin-induced experimental autoimmune encephalomyelitis C57BL/6 mouse model assessed as decrease in disease progression at 16 mg/kg,ip administration observed after 1 day; type: functional, organism-based; procedure, shortened: as §2
Mus musculus [9] = assay: Anti-inflammatory activity in complete Freund's adjuvant/MOG (35 to 55 residues)/pertussis toxin-induced experimental autoimmune encephalomyelitis C57BL/6 mouse model assessed as decrease in disease progression at ip administration observed after 4 days; type: functional, organism-based; settings: time 4.0 day
Procedure, shortened: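 EAE in female C57BL/6 mice, induced with CFA/MOG s.c. and pertussis toxin i.p. Mice were enrolled at clinical score 1.5–2 and randomised, then dosed i.p. daily with compound diluted to 4 mM in 4% DMSO/PBS, 200 µL per mouse. This was a 4-day study, n = 5, with 4% DMSO/PBS vehicle controls. Clinical score was tracked daily after treatment started.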

Mus musculus [10] = assay: Anti-inflammatory activity in complete Freund's adjuvant/MOG (35 to 55 residues)/pertussis toxin-induced experimental autoimmune encephalomyelitis C57BL/6 mouse model assessed as decrease in disease progression at 16 mg/kg,ip administration observed after 2 days; type: functional, organism-based; settings: time 2.0 day; procedure, shortened: as §2

SMILES	Activity (Synovial fibroblasts [1])	further results
Nc1nc2[nH]cc(/C=N/OCc3ccccc3)c2c(=O)[nH]1	Active	–
Nc1nc2[nH]cc(CNCC[C@@H](O)c3ccccc3)c2c(=O)[nH]1	Active	–
Nc1nc2[nH]cc(CNCCCc3ccccc3)c2c(=O)[nH]1	–	Activity (Mus musculus [2]): Active; Activity (Synovial fibroblasts [3]): Dose-Dependent Effect; Activity (Mus musculus [4]): Active; Activity (Mus musculus [5]): Active
CCC(CC)(CCNCc1c[nH]c2nc(N)[nH]c(=O)c12)c1ccccc1	Active	–
Nc1nc2[nH]cc(CNCC[C@H](O)c3ccccc3)c2c(=O)[nH]1	Active	–
CC(CCNCc1c[nH]c2nc(N)[nH]c(=O)c12)c1ccccc1 (stereo unspecified)	Active	–
Nc1nc2[nH]cc(CNCCCc3ccsc3)c2c(=O)[nH]1	Active	–
C[C@H](CCNCc1c[nH]c2nc(N)[nH]c(=O)c12)c1ccccc1	inactive	–
Nc1nc2[nH]cc(CNCCC(c3ccccc3)c3ccccc3)c2c(=O)[nH]1	Active	–
Nc1nc2[nH]cc(CNCCC3(c4ccccc4)SCCS3)c2c(=O)[nH]1	inactive	–
CO/N=C/c1c[nH]c2nc(N)[nH]c(=O)c12	Active	Activity (Mus musculus [6]): inactive; Activity (Mus musculus [7]): Active
Nc1nc2[nH]cc(CNCCC(=O)c3ccccc3)c2c(=O)[nH]1	Active	Activity (Mus musculus [8]): Active
Nc1nc2[nH]cc(/C=N/O)c2c(=O)[nH]1	Active	Activity (Mus musculus [6]): Active
Nc1nc2[nH]cc(CNOCCc3ccccc3)c2c(=O)[nH]1	Active	Activity (Mus musculus [9]): Active
CC(C)(CCNCc1c[nH]c2nc(N)[nH]c(=O)c12)c1ccccc1	Active	Activity (Mus musculus [10]): Active
Nc1nc2[nH]cc(CNCCC3(c4ccccc4)CC3)c2c(=O)[nH]1	Active	–
Nc1nc2[nH]cc(CNCCNc3ccccc3)c2c(=O)[nH]1	Active	–
